The results in this text go back to ChEMBL document CHEMBL1687853, “Increased glycolytic ATP synthesis is associated with tafenoquine resistance in Leishmania major” (Antimicrob Agents Chemother, 2011).

Series [1] concerns Leishmania major. Description: Resistant index, ratio of EC50 for tafenoquine-resistant promastigotes of Leishmania major R4 to EC50 for promastigotes of Leishmania major MHOM/JL/80/Friedlin. Type of series: functional. In a few lines: (§1)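 L. major Friedlin promastigotes, wild type or TFQ-resistant R4, were grown at 28°C in modified RPMI 1640 with 20% heat-inactivated FBS. R4 was selected stepwise from 2.5 to 4 μM TFQ over 10 weeks and kept in 4 μM. Parasites were exposed to increasing drug concentrations for 72 h at 28°C and viability was read by MTT. EC50 is 50% growth inhibition; resistance index is the R4/WT EC50 ratio.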

Series [2] relates to Leishmania major. Description: Antileishmanial activity against tafenoquine-resistant promastigotes of Leishmania major R4 assessed as inhibition of parasite growth after 72 hrs by MTT assay. Conditions: R4, 72 h. Type of series: functional, organism-based. In a few lines:
as §1
In general terms: Formazan colour is commonly taken as a measure of viable cells.

In series [3] the test system is Leishmania major. Briefly: Antileishmanial activity against wild type promastigotes of Leishmania major MHOM/JL/80/Friedlin assessed as inhibition of parasite growth after 72 hrs by MTT assay. In kind it is functional, organism-based. An outline of the steps:
as §1

Series [4] has as its system Leishmania major. Briefly: Induction of acidification in wild type promastigotes of Leishmania major MHOM/JL/80/Friedlin assessed as decrease of pH at 5 uM after 30 mins. Type of series: functional, organism-based. In a few lines:
(§2)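 Promastigotes were loaded with BCECF-AM (5 µg/ml) in pH 7.4 standard buffer for 30 min at 28°C and washed twice. Cells at 2 × 10^7/ml in culture medium then received 20 mM sodium azide or 5 µM TFQ for 1, 3, 5, 10 or 30 min. The ratio at excitation 490/440 nm, emission 535 nm, was converted to pHi with a nigericin calibration curve.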

Series [5] deals with Leishmania major. Description: Induction of acidification in tafenoquine-resistant promastigotes of Leishmania major R4 assessed as decrease of pH at 5 uM after 30 mins. In kind it is functional, organism-based. An outline of the steps:
(§3)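 R4 or revertant promastigotes (R4 grown 1 month drug-free) were loaded with BCECF-AM (5 μg/ml, 30 min, 28°C) and washed. Cells at 2 × 10^7/ml in culture medium then received 5 μM TFQ or 20 mM sodium azide for 1–30 min. pHi came from the 490/440 nm excitation ratio (emission 535 nm), calibrated with nigericin-treated cells at set pH values.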

Series [6] concerns Leishmania major. Description: Drug uptake in wild type promastigotes of Leishmania major MHOM/JL/80/Friedlin at 2 uM after 5 mins by spectrofluorometric technique. Conditions: in vivo. In kind it is ADME, organism-based.
The test system of series [7] is Leishmania major. Description: Drug uptake in promastigotes of tafenoquine-resistant promastigotes of Leishmania major R4 at 2.5 uM after 5 mins by spectrofluorometric technique. Type of series: ADME, organism-based. Conditions: in vivo.
Series [8] concerns Leishmania major. Briefly: Drug uptake in promastigotes of tafenoquine-resistant promastigotes of Leishmania major revert R4 at 5 uM after 5 mins by spectrofluorometric technique. In kind it is ADME, organism-based. Conditions: in vivo.
Series [9] has as its system Leishmania major. Description: Drug uptake in wild type promastigotes of Leishmania major MHOM/JL/80/Friedlin assessed per mg of protein at 5 uM after 15 mins by spectrofluorometric technique. Type of series: ADME, organism-based. Conditions: in vivo, 0.25 h. In a few lines:
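L. major Friedlin promastigotes, grown 48 h at 28°C in RPMI 1640 with 20% iFBS, were used at 2 × 10^7/ml. Cells were exposed to 5 µM TFQ for 15 min at 28°C in culture medium, washed twice in PBS and lysed in 10% SDS, pH 4. Emission was read at 360–460 nm with excitation at 340 nm.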

Series [10] concerns Leishmania major. Briefly: Drug uptake in promastigotes of tafenoquine-resistant promastigotes of Leishmania major R4 assessed per mg of protein at 5 uM after 15 mins by spectrofluorometric technique. In kind it is ADME, organism-based. Conditions: in vivo, 0.25 h. An outline of the steps: (§4)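 Promastigotes at 2 × 10^7/ml were given 5 μM TFQ for 15 min at 28°C in culture medium, washed twice with PBS and lysed in 10% SDS, pH 4. TFQ was read fluorimetrically with excitation at 340 nm and emission at 360–460 nm. For the alkalinization condition, parasites were pretreated with 20 mM NH4Cl for 1 min and then given TFQ in the continued presence of NH4Cl for 15 min.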

Series [11] relates to Leishmania major. Briefly: Drug uptake in promastigotes of tafenoquine-resistant promastigotes of Leishmania major revert R4 assessed per mg of protein at 5 uM after 15 mins by spectrofluorometric technique. Conditions: in vivo, 0.25 h. Type of series: ADME, organism-based. In a few lines:
as §4

Series [12] deals with Leishmania major. Briefly: Effect on ATP synthesis in wild type promastigotes of Leishmania major MHOM/JL/80/Friedlin assessed as decrease of ATP level up to 20 uM after 60 mins by celltiter- glo luminescent assay. In kind it is functional, organism-based. An outline of the steps:
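Promastigotes at 4 × 10^6/ml were held in culture medium with TFQ at 1, 2, 5, 10 or 20 µM for 60 min. Cells were mixed 1:1 with CellTiter-Glo and kept 10 min in the dark. Luminescence, proportional to ATP, was then read.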

The subject of series [13] is Leishmania major. Description: Effect on ATP synthesis in tafenoquine-resistant promastigotes of Leishmania major R4 assessed as increase of ATP level at up to 20 uM after 60 mins by celltiter- glo luminescent assay. In kind it is functional, organism-based. In a few lines:
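Promastigotes at 4 × 10^6/ml were incubated in culture medium with 1, 2, 5, 10 or 20 μM TFQ for 60 min. ATP was measured by CellTiter-Glo: an aliquot was mixed with an equal volume of reagent, held 10 min in the dark, and luminescence was read.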

In series [14] the test system is Leishmania major. Description: Induction of acidification in tafenoquine-resistant promastigotes of Leishmania major revert R4 assessed as decrease of pH at 5 uM after 30 mins. Type of series: functional, organism-based. In a few lines:
as §3

In series [15] the test system is Leishmania major. Description: Induction of acidification in wild type promastigotes of Leishmania major MHOM/JL/80/Friedlin assessed as decrease of pH at 20 mM after 30 mins. Type of series: functional, organism-based. In a few lines: as §2
The subject of series [16] is Leishmania major. Description: Induction of acidification in tafenoquine-resistant promastigotes of Leishmania major R4 assessed as decrease of pH at 20 mM after 30 mins. In kind it is functional, organism-based. In a few lines:
as §3

In series [17] the test system is Leishmania major. Description: Induction of acidification in tafenoquine-resistant promastigotes of Leishmania major revert R4 assessed as decrease of pH at 20 mM after 30 mins. In kind it is functional, organism-based. An outline of the steps: as §3
The subject of series [18] is Leishmania major. Briefly: Drug uptake in wild type promastigotes of Leishmania major MHOM/JL/80/Friedlin assessed per mg of protein at 5 uM after 15 mins by spectrofluorometric technique in presence of ammonium chloride. Conditions: in vivo, 0.25 h.
For series [19], the system named is Leishmania major. Briefly: Drug uptake in promastigotes of tafenoquine-resistant promastigotes of Leishmania major R4 assessed per mg of protein at 5 uM after 15 mins by spectrofluorometric technique in presence of ammonium chloride. Conditions: in vitro, 0.25 h.
For series [20], the system named is Leishmania major. Description: Drug uptake in promastigotes of tafenoquine-resistant promastigotes of Leishmania major revert R4 assessed per mg of protein at 5 uM after 15 mins by spectrofluorometric technique in presence of ammonium chloride. Conditions: in vitro, 0.25 h.

The source made the active and inactive calls. No cut-off for these calls is given here.

For orientation: EC50 means the concentration at which the effect is half-maximal. As to `CCN(CC)CCCCCCNc1cc(OC)cc2c(C)ccnc12.Cl.Cl`, the “Ratio EC50” value in the series on Leishmania major [1] was determined as 2. The EC50 with Leishmania major [2] worked out at 24.5 µM; in the series on Leishmania major [3], 12 µM.
`C[C@@H]1[C@H](O)[C@@H](C)/C=C/C=C/C=C/C=C/C=C/C=C/C=C/[C@H](O[C@@H]2O[C@H](C)[C@@H](O)[C@H](N)[C@@H]2O)C[C@@H]2O[C@](O)(C[C@@H](O)C[C@@H](O)[C@H](O)CC[C@@H](O)C[C@@H](O)CC(=O)O[C@H]1C)C[C@H](O)[C@H]2C(=O)O` [AMPHOTERICIN B]: the “Ratio EC50” value in the series on Leishmania major [1] was found to be 1.7. The values for the EC50 in the series on Leishmania major [2] and in the series with Leishmania major [3] were 3.16 µM and 1.87 µM, respectively.
In the case of `CCN(CC)CCCC(C)Nc1ccnc2cc(Cl)ccc12` (stereo not drawn) [CHLOROQUINE], the “Ratio EC50” value in the series with Leishmania major [1] is recorded as 1.3. Besides, the values for the concentration for a half-maximal effect (EC50) in the series on Leishmania major [2] and with Leishmania major [3] were 23.8 µM and 18.8 µM, respectively.
On the same counts, the results for `COc1cccc2c1C(=O)c1c(O)c3c(c(O)c1C2=O)C[C@@](O)(C(C)=O)C[C@@H]3O[C@H]1C[C@H](N)[C@H](O)[C@H](C)O1` [DAUNORUBICIN] are 1.7, 0.38 µM and 0.22 µM.
On the same counts, the results for `CC(=O)N1CCN(c2ccc(OCC3COC(Cn4ccnc4)(c4ccc(Cl)cc4Cl)O3)cc2)CC1` (stereo not drawn) [KETOCONAZOLE] are 1.4, 28.1 µM and 20 µM.
As for `OC(c1cc(C(F)(F)F)nc2c(C(F)(F)F)cccc12)C1CCCCN1` (stereo not drawn) [MEFLOQUINE], in the series on Leishmania major [1], the “Ratio EC50” value came to 1.1. Also, the 50% effective concentration (EC50) with Leishmania major [2] came to 13.9 µM; with Leishmania major [3] it was 12.5 µM.
For `CCCCCCCCCCCCCCCCOP(=O)([O-])OCC[N+](C)(C)C` [MILTEFOSINE], the “Ratio EC50” value in the series on Leishmania major [1] worked out at 1.5. Moreover, the 50% effective concentration (EC50) in the series on Leishmania major [2] came out at 25.7 µM; in the series with Leishmania major [3] it was 17.7 µM.
On to `NC[C@@H]1O[C@H](O[C@H]2[C@@H](O)[C@H](O[C@@H]3[C@@H](O)[C@H](N)C[C@H](N)[C@H]3O[C@H]3O[C@H](CO)[C@@H](O)[C@H](O)[C@H]3N)O[C@@H]2CO)[C@H](N)[C@@H](O)[C@@H]1O` [PAROMOMYCIN], for which the “Ratio EC50” value in the series on Leishmania major [1] is recorded as 1. The EC50 in the series with Leishmania major [2] is 3.98 µM; with Leishmania major [3], 4.29 µM.
On to `N=C(N)c1ccc(OCCCCCOc2ccc(C(=N)N)cc2)cc1` [PENTAMIDINE], for which, in the series with Leishmania major [1], the “Ratio EC50” value is on record as 1.8. Further, the results for the half-maximal effective concentration (EC50) in the series with Leishmania major [2] and with Leishmania major [3] were 0.45 µM and 0.28 µM, respectively.
On to `COc1cc(NC(C)CCCN)c2ncccc2c1` (stereo not drawn) [PRIMAQUINE], for which the “Ratio EC50” value in the series with Leishmania major [1] is listed as 1.9. The 50% effective concentration (EC50) stood at 53 µM in the series with Leishmania major [2] and 27.7 µM in the series on Leishmania major [3].
For `C=C[C@H]1CN2CC[C@H]1C[C@H]2[C@H](O)c1ccnc2ccc(OC)cc12` [QUININE] the same measures were 1, 9.53 µM and 9.41 µM.
Consider `COc1cc(C)c2c(Oc3cccc(C(F)(F)F)c3)c(OC)cc(NC(C)CCCN)c2n1` (stereo not drawn) [TAFENOQUINE], for which the “Ratio EC50” value with Leishmania major [1] was 2.5. Besides, the EC50 with Leishmania major [2] was 5.49 µM; in the series with Leishmania major [3] it was 2.24 µM. Further, the result with Leishmania major [4], in the series on Leishmania major [12], in the series with Leishmania major [13], in the series on Leishmania major [14], in the series with Leishmania major [15] and with Leishmania major [17] was Active. Also, the outcome in the series with Leishmania major [5] and with Leishmania major [16] was inactive. For the same compound, the Drug uptake entry in the series on Leishmania major [6] is recorded as “Active”; in the series with Leishmania major [7] it was “Active”; with Leishmania major [8], “Active”; in the series on Leishmania major [9], 10775 a.u; with Leishmania major [10], 8809 a.u; in the series with Leishmania major [11], 9657 a.u. The Drug uptake in the series with Leishmania major [18] is recorded as 7009 a.u; in the series on Leishmania major [19], 8462 a.u; with Leishmania major [20], 8524 a.u.
